Source: ChEMBL document CHEMBL1129338, “Inhibitors of acyl-CoA:cholesterol O-acyltransferase. synthesis and pharmacological activity of (+/-)-2-dodecyl-alpha-phenyl-N-(2,4,6-trimethoxyphenyl)-2H-tetrazole-5- acetamide and structurally related tetrazole amide derivatives” (J Med Chem, 1996)

Legend:
Rattus norvegicus [1] = assay: Percent change in total cholesterol (TC) in cholic acid (0.5%)-, cholesterol (1.5%) -, and peanut oil (5.5%)- fed rats at a dose 30 mg/kg.; type: functional
[2] = molecular target: T1, Sterol O-acyltransferase 1 (Mus musculus) (UniProt Q61263); assay: In vitro inhibitory activity against acyl coenzyme A:cholesterol acyltransferase 1 in cell culture assay using murine IC-21 macrophages at 0.1 uM
T1 sequence (whole entry): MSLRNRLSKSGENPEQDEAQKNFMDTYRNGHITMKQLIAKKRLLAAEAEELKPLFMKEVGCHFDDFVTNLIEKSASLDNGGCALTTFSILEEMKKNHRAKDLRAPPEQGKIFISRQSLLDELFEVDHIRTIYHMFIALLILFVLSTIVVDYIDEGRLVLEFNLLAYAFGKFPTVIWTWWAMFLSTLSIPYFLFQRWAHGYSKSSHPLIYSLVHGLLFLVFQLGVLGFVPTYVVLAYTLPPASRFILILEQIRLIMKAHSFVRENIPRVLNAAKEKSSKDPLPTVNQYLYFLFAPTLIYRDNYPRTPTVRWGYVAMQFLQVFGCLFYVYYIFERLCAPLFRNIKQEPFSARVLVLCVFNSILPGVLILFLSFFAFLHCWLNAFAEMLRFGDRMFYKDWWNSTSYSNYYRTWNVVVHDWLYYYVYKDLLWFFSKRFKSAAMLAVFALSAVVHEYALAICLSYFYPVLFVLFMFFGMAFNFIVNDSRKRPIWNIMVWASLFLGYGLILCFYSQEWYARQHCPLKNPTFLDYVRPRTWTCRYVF
How it was run: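 IC-21 mouse macrophages were preincubated 16 h in serum-free DMEM with 20 µM albumin and phosphatidylserine/cholesterol vesicles. The vesicles were sonicated in 150 mM NaCl, 5 mM MOPS, 1 mM EDTA, pH 7.4, and filter-sterilized. Medium was then replaced with serum-free DMEM containing the compound in DMSO at 0.1 µM. Percent inhibition was read, with cell protein measured by the Lowry method.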

Rattus norvegicus [3] = assay: Change in total cholesterol in Chronic Cholesterol-Fed rat model at dose 30 mg/kg; type: functional
How it was run: (§1)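 Rats ate a high-fat, high-cholesterol diet for 14 days. During the second week they received the test compound daily by gavage at 30 mg/kg, in a carboxymethylcellulose/Tween-20 aqueous vehicle. Plasma lipids (total cholesterol, HDL-C, non-HDL-C) were read as percent change.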

Oryctolagus cuniculus [4] = assay: Oral bioactivity expressed as %inhibition after 4 hours of drug administration (dose 50 mg/kg) in rabbit bioassay; type: functional
How it was run: (§2)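 Plasma was taken before dosing and at 1, 2 and 4 h. Plasma (0.2 mL) was hexane-extracted, dried and redissolved in chloroform/methanol 2:1. It was then tested for ACAT inhibition in the liver microsomal assay alongside spiked standards and a 2.5 µM CI-976 reference.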

Rattus norvegicus [5] = assay: Percent change in non High Density Lipoproteins (HDL) in Chronic Cholesterol -Fed rat model at a dose 30 mg/kg
Rattus norvegicus [6] = assay: Percent change in High Density Lipoproteins (HDL) in Chronic Cholesterol -Fed rat model at a dose 30 mg/kg; type: functional; how it was run: as §1
[7] = molecular target: T2, Sterol O-acyltransferase 1 (Rattus norvegicus, UniProt O70536); assay: In vitro inhibitory activity against acyl coenzyme A:cholesterol acyltransferase 1 of liver microsomes isolated from cholesterol-fed rats.
T2 sequence (O70536 whole entry): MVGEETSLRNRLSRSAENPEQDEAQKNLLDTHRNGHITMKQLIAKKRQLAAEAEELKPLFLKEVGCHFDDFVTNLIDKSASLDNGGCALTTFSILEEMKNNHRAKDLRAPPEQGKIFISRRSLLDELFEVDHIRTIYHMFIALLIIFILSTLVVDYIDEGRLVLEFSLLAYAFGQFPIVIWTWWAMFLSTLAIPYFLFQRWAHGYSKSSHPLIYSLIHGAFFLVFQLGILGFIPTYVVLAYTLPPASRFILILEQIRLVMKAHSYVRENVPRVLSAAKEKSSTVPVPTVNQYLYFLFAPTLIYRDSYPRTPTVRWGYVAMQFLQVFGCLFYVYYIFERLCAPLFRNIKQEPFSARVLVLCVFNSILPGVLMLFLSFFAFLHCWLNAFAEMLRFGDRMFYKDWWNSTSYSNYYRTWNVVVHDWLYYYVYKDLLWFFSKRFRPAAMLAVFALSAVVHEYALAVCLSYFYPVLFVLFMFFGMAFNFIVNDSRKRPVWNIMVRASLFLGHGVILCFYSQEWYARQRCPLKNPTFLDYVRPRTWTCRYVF
How it was run: (§3)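 ACAT inhibition was measured in hepatic microsomes isolated from cholesterol-fed rats. Each determination was run in triplicate, and IC50 was reported.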

Oryctolagus cuniculus [8] = assay: Oral bioactivity expressed as %inhibition after 4 hours of drug administration (dose 25 mg/kg) in rabbit bioassay; type: functional; how it was run: as §2
Oryctolagus cuniculus [9] = assay: % change in total cholesterol(TC) versus progression control (PC) with out drug intervention in chronic cholesterol-fed rabbit model at a dose of 25 mg/kg; type: functional
How it was run: (§4)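 Male New Zealand rabbits (1-1.5 kg) were meal-fed 50 g/day of chow with 0.5% cholesterol, 3% coconut oil and 3% peanut oil. After 1 week, compound was added to the diet for 2 weeks at 5 or 25 mg/kg. Plasma total cholesterol came from cardiac blood of fasted animals after nitrogen asphyxiation. It was compared with cholesterol-fed progression controls or with T0, the start of drug intervention, when plasma cholesterol was taken 24 h after the drug meal.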

Rattus norvegicus [10] = assay: In vitro percent decrease in cholesterol activity at 30 mg/kg in acute rat screen; type: functional; conditions: in the assay text read “In vivo” for “In vitro”
How it was run: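 Rats received a single gavage dose of 30 mg/kg, suspended in carboxymethylcellulose/Tween-20 in water, followed by one high-fat, high-cholesterol meal. The read-out was inhibition of the overnight rise in plasma total cholesterol, as percent change.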

Oryctolagus cuniculus [11] = assay: % change in total cholesterol(TC) versus (T0)- at which drug intervention begins at a dose of 5 mg/kg in chronic cholesterol-fed rabbit model; type: functional; how it was run: as §4
Oryctolagus cuniculus [12] = assay: % change in total cholesterol(TC) versus progression control (PC) with out drug intervention in chronic cholesterol-fed rabbit model at a dose of 5 mg/kg; type: functional; how it was run: as §4
Oryctolagus cuniculus [13] = assay: Percent change in total cholesterol(TC) versus (T0)- at which drug intervention begins at a dose of 25 mg/kg in the chronic cholesterol-fed rabbit model; type: functional; how it was run: as §4
[14] = molecular target: T3, Acyl-CoA:cholesterol acyltransferase (Oryctolagus cuniculus) (UniProt Q95214); conditions: 25 mg/kg
T3 sequence (whole entry): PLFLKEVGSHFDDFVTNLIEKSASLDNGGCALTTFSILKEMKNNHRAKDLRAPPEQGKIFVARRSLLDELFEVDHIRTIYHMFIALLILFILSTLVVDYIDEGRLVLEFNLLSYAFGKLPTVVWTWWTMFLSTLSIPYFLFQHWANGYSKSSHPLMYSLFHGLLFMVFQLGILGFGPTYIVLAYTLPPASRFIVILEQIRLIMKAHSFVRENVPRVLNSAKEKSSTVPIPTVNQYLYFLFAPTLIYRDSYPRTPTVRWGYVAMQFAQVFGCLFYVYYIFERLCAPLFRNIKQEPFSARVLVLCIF

Oryctolagus cuniculus [15] = assay: Change in total cholesterol(TC) versus (T0)- at which drug intervention begins at a dose of 5 mg/kg in chronic cholesterol-fed rabbit model; type: functional; how it was run: as §4
Oryctolagus cuniculus [16] = assay: Change in total cholesterol(TC) versus progression control (PC) with out drug intervention in chronic cholesterol-fed rabbit model at a dose of 5 mg/kg; type: functional; how it was run: as §4
Rattus norvegicus [17] = assay: Effective dose to lower nonHDL-C in a cholesterol fed rat model in vivo; type: functional
Oryctolagus cuniculus [18] = assay: Change in total cholesterol(TC) versus progression control (PC) with out drug intervention in chronic cholesterol-fed rabbit model at a dose of 25 mg/kg; type: functional; how it was run: as §4
Oryctolagus cuniculus [19] = assay: Dose response in cholesterol fed rabbit after oral administration; type: functional
How it was run: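 Cholesterol-fed rabbit model with oral dosing across a dose series, 8 animals per dose. Plasma cholesterol reduction was averaged at each dose. ED50, the dose lowering plasma total cholesterol 50%, was calculated from these mean responses with the median-effect equation.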

[20] = molecular target: T3, Acyl-CoA:cholesterol acyltransferase (Oryctolagus cuniculus); conditions: at 25 mg/kg
Rattus norvegicus [21] = assay: Percent change in total cholesterol (TC) in cholic acid (0.5%) - cholesterol (1.5% - peanut oil (5.5%) - fed rats at a dose 30 mg/kg; type: functional
[22] = molecular target: Sterol O-acyltransferase 1 (Mus musculus) (UniProt Q61263); assay: Percent change of compound against Acyl coenzyme A:cholesterol acyltransferase 1 in cell culture assay using murine IC-21 macrophages at 0.1(uM)
[23] = molecular target: T4, Acyl-CoA:cholesterol acyltransferase (Oryctolagus cuniculus, UniProt Q95214); assay: Inhibitory concentration against Acyl coenzyme A:cholesterol acyltransferase 1 from rabbit intestine
T4 sequence (Q95214 whole entry): T3 sequence (whole entry)

[24] = system: Acyl-CoA:cholesterol acyltransferase (Rattus norvegicus); assay: Ability to reduce cholesterol absorption, i.e. the appearance of lymph cholesteryl ester at a dose of 10 mg/kg
[25] = molecular target: T2, Sterol O-acyltransferase 1; assay: Inhibitory concentration against Acyl coenzyme A:cholesterol acyltransferase 1 from rat liver; how it was run: as §3
Rattus norvegicus [26] = assay: % change in total cholesterol in Chronic Cholesterol-Fed rat model at dose 30 mg/kg; type: functional; how it was run: as §1

inhibition [2]	IC50 [7]	Structure (SMILES)	Change (Rattus norvegicus [1])	inhibition in vivo at 50 mg/kg (Oryctolagus cuniculus [4])	Change (Rattus norvegicus [5])	Change (Rattus norvegicus [6])	inhibition in vivo at 25 mg/kg (Oryctolagus cuniculus [8])	Change (Oryctolagus cuniculus [9])	Change (Oryctolagus cuniculus [12])	other results
37%	25 nM	C=CCCCCCCCCCCn1nnc(C(C(=O)Nc2c(OC)cc(OC)cc2OC)c2ccccc2)n1 (stereo not given)	<63%	37%	<58%	98%				Change (Rattus norvegicus [3]): <52%
54%	54 nM	C=CCCCCCCCCCn1nnc(C(C(=O)Nc2c(OC)cc(OC)cc2OC)c2ccccc2)n1 (stereo not given)	<56%	26%	<77%	102%				Change (Rattus norvegicus [3]): <72%
67%	15 nM	CCCCCCCCCCCCc1nnn(C(C(=O)Nc2c(C(C)C)cccc2C(C)C)c2ccccc2)n1 (stereo not given)	<77%			50%	91%	<68%	<55%	Decrease (Rattus norvegicus [10]): 77%; Change (Oryctolagus cuniculus [11]): 18%; Change (Oryctolagus cuniculus [13]): <20%
		CCCCCCCCCCC(C)(C)C(=O)Nc1c(OC)cc(OC)cc1OC [CL-976]								Change [14]: 19%; Change (Oryctolagus cuniculus [15]): 96%; Change (Oryctolagus cuniculus [16]): <28%; ED50 (Rattus norvegicus [17]): 19 mg/kg; Change (Oryctolagus cuniculus [18]): <54%; ED50 (Oryctolagus cuniculus [19]): 21.8 mg/kg; inhibition [20]: 45%
49%	31 nM	CCCCCCCCCCCCn1nnc(C(C)C(=O)Nc2c(OC)cc(OC)cc2OC)n1 (stereo not given)								Change (Rattus norvegicus [21]): <55%
40%	23 nM	CCCCCCCCCCCCn1nnc(C(C(=O)Nc2c(OC)cc(OC)cc2OC)c2ccccc2)n1 (stereo not given)	<63%	4%	<68%	83%	0%	<78%	<71%	ED50 (Rattus norvegicus [17]): 6.4 mg/kg; IC50 [23]: 8 nM; Reduction [24]: 79%; IC50 [25]: 23 nM; ED50 (Oryctolagus cuniculus [19]): 0.1 mg/kg; Change (Oryctolagus cuniculus [13]): <38%; Change (Rattus norvegicus [26]): <60%
52%	21 nM	CCCCCCCCCCCCc1nnn(C(C(=O)Nc2c(OC)cc(OC)cc2OC)c2ccccc2)n1 (stereo not given)	<65%				0%	<68%	<63%	Decrease (Rattus norvegicus [10]): 65%; Change (Oryctolagus cuniculus [11]): <11%

Structure (SMILES)	inhibition [2]	IC50 [7]	Change (Rattus norvegicus [1])	inhibition in vivo at 50 mg/kg (Oryctolagus cuniculus [4])	Change (Rattus norvegicus [5])	Change (Rattus norvegicus [6])	inhibition in vivo at 25 mg/kg (Oryctolagus cuniculus [8])	Change (Oryctolagus cuniculus [9])	Change (Oryctolagus cuniculus [12])	other results
CCCCCCCCCCCCn1nnc(C(=O)Nc2c(OC)cc(OC)cc2OC)n1		35600 nM								Change [22]: 21%
